Measurements as given in ChEMBL document CHEMBL1154191, “Evaluation of spirocyclic 3-(3-fluoropropyl)-2-benzofurans as sigma1 receptor ligands for neuroimaging with positron emission tomography” (J Med Chem, 2009).

Columns and labels:
Blood [1] = test: Biodistribution in CD1 mouse blood assessed per gram of wet tissue at 400 to 600 kBq, iv after 120 minspost-injection by gamma counting; format: ADME, organism-based; conditions: in vivo, 2 h
In short: (§1)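 Female CD-1 mice (~8-12 weeks, 20-28 g) were fasted 24 h with free water. Conscious mice got 400-600 kBq [¹⁸F] tracer in saline by tail vein. At 5, 30, 60 or 120 min (n=4-5 per time) they were anesthetized, blood and urine sampled, then killed by cervical dislocation. Organs were weighed and γ-counted, giving % ID/g wet tissue.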

Blood [2] = test: Biodistribution in CD1 mouse blood assessed per gram of wet tissue at 400 to 600 kBq, iv after 30 mins post-injection by gamma counting; format: ADME, organism-based; conditions: in vivo, 0.5 h; in short: as §1
Muscle tissue [3] = test: Biodistribution in CD1 mouse muscle assessed per gram of wet tissue at 400 to 600 kBq, iv after 60 mins post-injection by gamma counting in presence of 1 mg/kg, ip sigma 1/sigma 2 receptor antagonist haloperidol treated before compound addition; format: organism-based; set-up: route intravenous; conditions: in vivo, 1 h
In short: (§2)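 They were killed at 60 min pi, and organs were weighed and γ-counted as % ID/g wet tissue. Comparison with controls used Student's t test (independent, two-tailed).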

Stomach = test: Biodistribution in CD1 mouse stomach assessed per gram of wet tissue at 400 to 600 kBq, iv after 5 mins post-injection by gamma counting; format: ADME, organism-based; conditions: in vivo
In short: (§3)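 Female CD-1 mice (~8-12 weeks, 20-28 g), habituated ≥48 h and fasted 24 h with water available. The [18F] tracer (>150 GBq/μmol at end of synthesis) was given in 200 μL saline into the tail vein of conscious animals. At each time point, n=4-5, mice were anaesthetised, blood and urine sampled, then killed by cervical dislocation. Organs were weighed and γ-counted, and values calculated as % ID/g wet tissue.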

Lung [4] = test: Biodistribution in CD1 mouse lung assessed per gram of wet tissue at 400 to 600 kBq, iv after 60 mins post-injection by gamma counting in presence of 1 mg/kg, ip sigma 1/sigma 2 receptor antagonist haloperidol treated before compound addition; format: organism-based; set-up: route intravenous; conditions: in vivo, 1 h; in short: as §2
Pancreas [5] = test: Biodistribution in CD1 mouse pancreas assessed per gram of wet tissue at 400 to 600 kBq, iv after 60 mins post-injection by gamma counting in presence of 1 mg/kg, ip sigma 1/sigma 2 receptor antagonist haloperidol treated before compound addition; format: organism-based; set-up: route intravenous; conditions: in vivo, 1 h; in short: as §2
Pancreas [6] = test: Biodistribution in CD1 mouse pancreas assessed per gram of wet tissue at 400 to 600 kBq, iv after 120 mins post-injection by gamma counting; format: ADME, organism-based; conditions: in vivo, 2 h; in short: as §3
Femur [7] = test: Biodistribution in CD1 mouse femur assessed per gram of wet tissue at 400 to 600 kBq, iv after 5 mins post-injection by gamma counting; format: ADME, organism-based; conditions: in vivo; in short: as §1
Mus musculus = test: Plasma concentration in CD1 mouse assessed per gram of wet tissue at 400 to 600 kBq, iv after 30 mins post-injection by gamma counting; format: ADME, organism-based; conditions: in vivo, 0.5 h
In short: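 Female CD-1 mice (~8-12 weeks, 20-28 g), fasted 24 h with free access to water. 400-600 kBq [18F] tracer in 200 μL saline given by tail vein to conscious mice. At 5, 30, 60 or 120 min pi (n=4-5 per time) mice anaesthetised, blood taken, then euthanised. Samples weighed, γ-counted, %ID/g wet tissue calculated.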

[8] = Biodistribution in CD1 mouse thymus assessed per gram of wet tissue at 400 to 600 kBq, iv after 60 mins post-injection by gamma counting; format: ADME, organism-based; conditions: in vivo, 1 h; in short: as §3
[9] = Biodistribution in CD1 mouse urine assessed as per gram of wet bladder at 400 to 600 kBq, iv after 120 mins post-injection by gamma counting; format: ADME, organism-based; conditions: in vivo, 2 h; in short: as §3
Spleen = test: Biodistribution in CD1 mouse spleen assessed per gram of wet tissue at 400 to 600 kBq, iv after 120 mins post-injection by gamma counting; format: ADME, organism-based; conditions: in vivo, 2 h; in short: as §3
Lung [10] = test: Biodistribution in CD1 mouse lung assessed per gram of wet tissue at 400 to 600 kBq, iv after 120 mins post-injection by gamma counting; format: ADME, organism-based; conditions: in vivo, 2 h; in short: as §3
Pancreas [11] = test: Drug uptake in CD1 mouse pancreas at 400 to 600 kBq, iv after 120 mins post-injection by gamma counting relative to initial uptake; format: ADME, organism-based; conditions: in vivo, 2 h
In short: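 Organ % ID/g was measured by γ-counting after tail-vein injection of 400-600 kBq [18F] tracer in saline to fasted female CD-1 mice (n=4-5 per time). The 120 min pi value is expressed relative to the initial (5 min pi) uptake.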

Femur [12] = test: Biodistribution in CD1 mouse femur assessed per gram of wet tissue at 400 to 600 kBq, iv after 120 mins post-injection by gamma counting; format: ADME, organism-based; conditions: in vivo, 2 h; in short: as §1
Liver [13] = test: Biodistribution in CD1 mouse liver assessed per gram of wet tissue at 400 to 600 kBq, iv after 60 mins post-injection by gamma counting; format: ADME, organism-based; conditions: in vivo, 1 h; in short: as §3
Kidney = test: Biodistribution in CD1 mouse kidney assessed per gram of wet tissue at 400 to 600 kBq, iv after 60 mins post-injection by gamma counting; format: ADME, organism-based; conditions: in vivo, 1 h; in short: as §1
Muscle tissue [14] = test: Biodistribution in CD1 mouse muscle assessed per gram of wet tissue at 400 to 600 kBq, iv after 30 mins post-injection by gamma counting; format: ADME, organism-based; conditions: in vivo, 0.5 h; in short: as §3
[15] = Metabolic stability in CD1 mouse urine assessed as formation of hydrophilic and lipophilioc radiometabolite at 200 to 300 MBq, iv after 45 mins post-injection by radio-HPLC and radio-TLC; format: ADME, organism-based; conditions: in vivo, 0.75 h
Intestine [16] = test: Biodistribution in CD1 mouse intestine assessed per gram of wet tissue at 400 to 600 kBq, iv after 30 mins post-injection by gamma counting; format: ADME, organism-based; conditions: in vivo, 0.5 h; in short: as §1
Intestine [17] = test: Biodistribution in CD1 mouse intestine assessed per gram of wet tissue at 400 to 600 kBq, iv after 60 mins post-injection by gamma counting; format: ADME, organism-based; conditions: in vivo, 1 h; in short: as §1
Liver [18] = test: Biodistribution in CD1 mouse liver assessed increase in drug uptake at 400 to 600 kBq, iv after 60 mins post-injection by gamma counting in presence of 1 mg/kg, ip sigma 1/sigma 2 receptor antagonist haloperidol treated before compound addition; format: organism-based; set-up: dose 1 mg/kg, route intravenous; conditions: in vivo, 1 h
In short: (§4)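 Blocking arm in fasted female CD-1 mice (n=5). […] Animals were killed at 60 min post-injection, and organs were weighed and γ-counted as % ID/g wet tissue. Percent change was taken against the 60 min control group, with two-tailed unpaired Student's t test.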

[19] = Biodistribution in CD1 mouse thymus assessed per gram of wet tissue at 400 to 600 kBq, iv after 120 mins post-injection by gamma counting; format: ADME, organism-based; conditions: in vivo, 2 h; in short: as §3
Lung [20] = test: Biodistribution in CD1 mouse lung assessed per gram of wet tissue at 400 to 600 kBq, iv after 30 mins post-injection by gamma counting; format: ADME, organism-based; conditions: in vivo, 0.5 h; in short: as §3
Blood [21] = test: Biodistribution in CD1 mouse blood assessed per gram of wet tissue at 400 to 600 kBq, iv after 60 mins post-injection by gamma counting in presence of 1 mg/kg, ip sigma 1/sigma 2 receptor antagonist haloperidol treated before compound addition; format: organism-based; set-up: dose 1 mg/kg, route intravenous; conditions: in vivo, 1 h; in short: as §4
[22] = Biodistribution in CD1 mouse gonad assessed per gram of wet tissue at 400 to 600 kBq, iv after 60 mins post-injection by gamma counting; format: ADME, organism-based; conditions: in vivo, 1 h; in short: as §1
[23] = Biodistribution in CD1 mouse gonad assessed per gram of wet tissue at 400 to 600 kBq, iv after 60 mins post-injection by gamma counting in presence of 1 mg/kg, ip sigma 1/sigma 2 receptor antagonist haloperidol treated before compound addition; format: organism-based; set-up: dose 1 mg/kg, route intravenous; conditions: in vivo, 1 h; in short: as §4

[18F]CCCC1OC2(CCN(Cc3ccccc3)CC2)c2ccccc21 (configuration not stated)
Drug uptake (Blood [1]): 0.48 %ID | Drug uptake (Blood [2]): 0.56 %ID | Drug uptake (Muscle tissue [3]): 0.9 %ID | Drug uptake (Stomach): 3.39 %ID | Drug uptake (Lung [4]): 2.11 %ID | Drug uptake (Pancreas [5]): 3.05 %ID | Drug uptake (Pancreas [6]): 10.5 %ID | Drug uptake (Femur [7]): 2.17 %ID | Drug uptake (Mus musculus): 0.96 %ID | Drug uptake [8]: 2.87 %ID | Drug uptake [9]: 49.2 %ID | Drug uptake (Spleen): 4.65 %ID | Drug uptake (Lung [10]): 3.37 %ID | Drug uptake (Pancreas [11]): > 70% | Drug uptake (Femur [12]): 6.64 %ID | Drug uptake (Liver [13]): 3.24 %ID | Drug uptake (Kidney): 5.14 %ID | Drug uptake (Muscle tissue [14]): 1.8 %ID | Activity [15]: 98% | Drug uptake (Intestine [16]): 6.81 %ID | Drug uptake (Intestine [17]): 6.59 %ID | Drug uptake (Liver [18]): 3.89 %ID | Drug uptake [19]: 2.86 %ID | Drug uptake (Lung [20]): 7.01 %ID | Drug uptake (Blood [21]): 0.56 %ID | Drug uptake [22]: 4.22 %ID | Drug uptake [23]: 4.92 %ID
